The values below come from ChEMBL document CHEMBL1126779, “Antagonism of 1-(2,5-dimethoxy-4-methylphenyl)-2-aminopropane stimulus with a newly identified 5-HT2- versus 5-HT1C-selective antagonist” (J Med Chem, 1993).

The target in assay [1] is Serotonin 2 (5-HT2) receptor (Rattus norvegicus, UniProt P30994+P08909+P14842). Put plainly: Tested for binding affinity against 5-hydroxytryptamine 2 receptor from rat frontal cortical regions using [3H]ketanserin as radioligand. It counts as protein assay. The essentials:
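Frontal cortex from male Sprague-Dawley rats was homogenized in Tris HCl/EDTA/MgCl2 buffer, pH 7.4, containing ascorbate and pargyline. Each triplicate tube held 5 mg wet tissue and 0.4 nM [3H]ketanserin, with nonspecific binding defined by 1.0 µM cinanserin. Incubation was 15 min at 37 °C, then glass-fiber filtration and an ice-cold wash. IC50 was converted to Ki using radioligand KD from saturation experiments.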

In assay [2] the target is T1, 5-hydroxytryptamine receptor 2C (Rattus norvegicus, UniProt P08909).
T1 sequence (P08909 whole entry): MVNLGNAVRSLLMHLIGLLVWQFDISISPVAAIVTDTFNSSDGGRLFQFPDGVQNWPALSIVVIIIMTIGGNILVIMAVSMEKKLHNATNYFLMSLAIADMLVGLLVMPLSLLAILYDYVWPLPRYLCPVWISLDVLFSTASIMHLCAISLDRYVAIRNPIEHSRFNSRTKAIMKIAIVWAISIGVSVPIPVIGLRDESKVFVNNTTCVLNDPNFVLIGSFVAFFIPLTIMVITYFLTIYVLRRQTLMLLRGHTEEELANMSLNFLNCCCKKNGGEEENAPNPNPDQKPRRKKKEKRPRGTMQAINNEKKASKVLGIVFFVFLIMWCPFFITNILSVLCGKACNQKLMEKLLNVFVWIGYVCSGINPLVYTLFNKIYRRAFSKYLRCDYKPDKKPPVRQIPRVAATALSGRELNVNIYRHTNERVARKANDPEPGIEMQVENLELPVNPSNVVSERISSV
Put plainly: Tested for binding affinity against 5-hydroxytryptamine 1C receptor from rat frontal cortical regions using [3H]mesulergine as radioligand. The essentials:
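Rat frontal cortex homogenate (male Sprague-Dawley) was washed and preincubated 15 min at 37 °C in 50 mM Tris HCl, 0.5 mM EDTA, 10 mM MgCl2, pH 7.4, with 0.1% ascorbate and 10^-6 M pargyline. Nonspecific binding was set with 1.0 µM mianserin. Tubes ran 15 min at 37 °C in triplicate before filtration.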

The target of assay [3] is T2, 5-hydroxytryptamine receptor 1A (Rattus norvegicus, UniProt P19327).
T2 sequence (P19327 whole entry): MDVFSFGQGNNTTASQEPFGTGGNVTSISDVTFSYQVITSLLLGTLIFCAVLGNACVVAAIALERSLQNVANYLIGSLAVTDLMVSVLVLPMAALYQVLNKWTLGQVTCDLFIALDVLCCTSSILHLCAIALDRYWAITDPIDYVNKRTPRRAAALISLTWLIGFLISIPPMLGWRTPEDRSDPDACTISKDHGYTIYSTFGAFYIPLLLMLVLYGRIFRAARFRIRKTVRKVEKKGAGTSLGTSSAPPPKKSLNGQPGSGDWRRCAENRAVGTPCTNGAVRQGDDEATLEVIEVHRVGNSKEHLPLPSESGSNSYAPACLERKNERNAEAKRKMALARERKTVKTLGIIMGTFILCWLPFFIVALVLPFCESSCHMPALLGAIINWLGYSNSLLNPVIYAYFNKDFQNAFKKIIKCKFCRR
Put plainly: Tested for binding affinity against 5-hydroxytryptamine 1A receptor from rat frontal cortical regions using [3H]8-OH-DPAT as radioligand.

Assay [4] deals with Serotonin 2 (5-HT2) receptor (Rattus norvegicus) (UniProt P30994+P08909+P14842). Put plainly: Selectivity ratio, Ki against 5-HT1C versus 5-HT2. In kind it is protein assay. The essentials: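 Rat frontal cortex homogenate (male Sprague-Dawley) was washed and preincubated 15 min at 37 °C in 50 mM Tris HCl, 0.5 mM EDTA, 10 mM MgCl2, pH 7.4, with 0.1% ascorbate and 10^-6 M pargyline. […] Nonspecific binding was set with 1.0 µM mianserin. Tubes ran 15 min at 37 °C in triplicate before filtration.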

In assay [5] the target is D(2) dopamine receptor (Homo sapiens, UniProt P14416). Description: Tested for binding affinity against dopamine receptor D2.
Assay [6] addresses D(1A) dopamine receptor (Mus musculus, UniProt Q61616). Description: Tested for binding affinity against dopamine receptor D1.

For orientation: Ki means the dissociation constant of the complex between target and ligand, obtained from inhibition or displacement. Read a high Ki as weaker binding.

Sequence of Serotonin 2 (5-HT2) receptor (Rattus norvegicus) (P14842 whole entry, looked up, one chain of several): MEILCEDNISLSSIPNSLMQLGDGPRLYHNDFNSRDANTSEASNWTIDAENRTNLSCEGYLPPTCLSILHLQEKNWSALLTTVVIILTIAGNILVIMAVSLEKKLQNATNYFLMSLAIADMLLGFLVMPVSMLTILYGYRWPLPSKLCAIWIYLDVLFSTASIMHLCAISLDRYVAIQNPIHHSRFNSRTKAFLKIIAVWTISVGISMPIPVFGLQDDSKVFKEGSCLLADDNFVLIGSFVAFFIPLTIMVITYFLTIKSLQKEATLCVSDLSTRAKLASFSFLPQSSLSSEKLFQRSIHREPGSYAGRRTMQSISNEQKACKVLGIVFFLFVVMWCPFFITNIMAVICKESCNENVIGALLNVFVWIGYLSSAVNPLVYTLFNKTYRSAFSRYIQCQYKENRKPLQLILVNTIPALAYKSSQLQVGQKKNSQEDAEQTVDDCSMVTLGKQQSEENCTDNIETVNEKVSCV
Sequence of Serotonin 2 (5-HT2) receptor (Rattus norvegicus) (P30994 whole entry, looked up, one chain of several): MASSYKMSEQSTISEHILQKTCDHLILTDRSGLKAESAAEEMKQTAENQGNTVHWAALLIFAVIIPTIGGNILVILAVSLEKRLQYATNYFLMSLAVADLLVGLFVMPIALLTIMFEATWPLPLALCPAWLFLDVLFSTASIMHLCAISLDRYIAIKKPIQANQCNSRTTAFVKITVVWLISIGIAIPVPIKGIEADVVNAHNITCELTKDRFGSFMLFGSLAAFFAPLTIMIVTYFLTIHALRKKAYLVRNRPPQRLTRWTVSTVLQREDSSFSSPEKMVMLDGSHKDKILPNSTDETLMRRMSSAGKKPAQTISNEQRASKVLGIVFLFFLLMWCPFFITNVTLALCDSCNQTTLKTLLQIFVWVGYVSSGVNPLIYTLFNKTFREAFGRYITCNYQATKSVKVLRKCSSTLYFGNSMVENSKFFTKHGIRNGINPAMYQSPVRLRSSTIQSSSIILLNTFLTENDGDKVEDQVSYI
Sequence of D(2) dopamine receptor (P14416 whole entry): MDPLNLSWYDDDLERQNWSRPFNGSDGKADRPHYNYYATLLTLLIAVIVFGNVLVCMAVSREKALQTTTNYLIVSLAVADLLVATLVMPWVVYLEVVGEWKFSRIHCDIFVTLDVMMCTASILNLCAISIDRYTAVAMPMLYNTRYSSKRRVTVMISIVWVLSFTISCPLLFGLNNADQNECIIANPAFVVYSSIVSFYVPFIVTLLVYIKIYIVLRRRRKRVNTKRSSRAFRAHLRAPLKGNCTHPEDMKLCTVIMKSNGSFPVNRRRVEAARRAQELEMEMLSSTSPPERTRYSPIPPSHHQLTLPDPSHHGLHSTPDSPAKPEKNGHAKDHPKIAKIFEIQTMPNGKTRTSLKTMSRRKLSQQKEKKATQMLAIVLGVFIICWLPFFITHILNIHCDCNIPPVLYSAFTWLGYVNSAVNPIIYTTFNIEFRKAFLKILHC
Sequence of D(1A) dopamine receptor (Q61616 whole entry): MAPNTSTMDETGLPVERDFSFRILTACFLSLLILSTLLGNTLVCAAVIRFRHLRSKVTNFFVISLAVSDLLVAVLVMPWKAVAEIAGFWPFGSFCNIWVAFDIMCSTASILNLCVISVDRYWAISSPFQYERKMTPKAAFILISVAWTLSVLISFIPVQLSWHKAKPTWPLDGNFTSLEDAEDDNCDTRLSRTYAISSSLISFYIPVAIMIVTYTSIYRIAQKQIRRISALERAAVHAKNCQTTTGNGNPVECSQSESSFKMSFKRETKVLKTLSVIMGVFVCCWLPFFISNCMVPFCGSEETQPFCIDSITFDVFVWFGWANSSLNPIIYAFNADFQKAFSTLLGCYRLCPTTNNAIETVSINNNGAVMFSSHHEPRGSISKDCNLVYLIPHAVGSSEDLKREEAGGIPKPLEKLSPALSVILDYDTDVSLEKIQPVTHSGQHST

Turning to `NCCCC(=O)c1ccc(F)cc1`, the Ki in assay [1], in assay [2] and in assay [3] was greater than 100000 nM each time.

For the compound `O=C1NCN(c2ccccc2)C12CCN(CCCc1ccccc1)CC2`, the Ki in assay [1] is 230 nM; in assay [2] it was greater than 10000 nM; in assay [3], 105 nM. For the same compound, the Ratio in assay [4] was greater than 30.

For `O=C(CCCN1CCC(C(=O)c2ccc(F)cc2)CC1)c1ccc(F)cc1` [LENPERONE], the affinity in assay [3], expressed as Ki, was 305 nM.

In the case of `O=C1NCN(c2ccccc2)C12CCN(CCCOc1ccccc1)CC2`, the Ki is 5 nM in assay [1], greater than 10000 nM in assay [2] and 75 nM in assay [3]. In assay [4], the Ratio was greater than 2000.

As for `O=C(CCCN1CCC2(CC1)C(=O)NCN2c1ccccc1)c1ccc(F)cc1` [SPIPERONE], affinity in assay [3] was put at a Ki of 49 nM.

In the case of `Fc1ccc(OCCCN2CCC(Nc3ccccc3)CC2)cc1`, the Ki in assay [1] stood at 88 nM; in assay [2] it was 3600 nM; in assay [3], 120 nM. Besides, in assay [4], the Ratio stood at 40.

In the case of `O=C1NCN(c2ccccc2)C12CCN(CCCCc1ccccc1)CC2`, the Ki in assay [1] was 30 nM; in assay [2], greater than 10000 nM; in assay [3] it was 85 nM. Also, the Ratio in assay [4] is greater than 300.

Take `O=C1NCN(c2ccccc2)C12CCNCC2`: the Ki in assay [1], in assay [2] and in assay [3] was greater than 10000 nM in each case.

For `O=C(Nc1ccccc1)C1CCN(CCCOc2ccc(F)cc2)CC1`, the figures for the Ki in assay [1] and in assay [2] were 95 nM and greater than 10000 nM, respectively. The Ratio in assay [4] was greater than 100.

With `O=C1NCN(c2ccccc2)C12CCN(CCCCc1ccc(F)cc1)CC2`, the Ki in assay [1] came out at 5 nM; in assay [2] it was 3200 nM; in assay [3], 110 nM. In addition, the Ratio in assay [4] is 650.

Take `COc1ccc(OCCCN2CCC3(CC2)C(=O)NCN3c2ccccc2)cc1`: the results for the Ki in assay [1], in assay [2] and in assay [3] were 1000 nM, greater than 10000 nM and 445 nM, respectively. For the same compound, the Ratio in assay [4] was greater than 10.

In the case of `O=C1NCN(c2ccccc2)C12CCN(CCCCOc1ccccc1)CC2`, the Ki is 325 nM in assay [1], greater than 10000 nM in assay [2] and 30 nM in assay [3]. In addition, the Ratio in assay [4] is greater than 30.

On to `NCCCOc1ccc(F)cc1`, for which the figures for the Ki in assay [1] and in assay [2] were 1400 nM and greater than 10000 nM, respectively. For the same compound, in assay [4], the Ratio is greater than 5.

With `CN(C)CCCOc1ccc(F)cc1`, the figures for the Ki in assay [1] and in assay [2] were 295 nM and greater than 10000 nM, respectively. Further, the Ratio in assay [4] is greater than 30.

As for `O=C(CCCN1CCC(Cc2ccccc2)CC1)c1ccc(F)cc1`, the Ki stood at 50 nM in assay [1], 1650 nM in assay [2] and 180 nM in assay [3]. Besides, the Ratio in assay [4] worked out at 35.

As for `O=C1NCN(c2ccccc2)C12CCN(CCc1ccccc1)CC2`, the Ki in assay [1] was 570 nM; in assay [2], 6000 nM; in assay [3] it was 1020 nM. Also, in assay [4], the Ratio stood at 10.

As to `CN(C)CCCC(=O)c1ccc(F)cc1`, the values for the Ki in assay [1] and in assay [2] were 80 nM and 3300 nM, respectively. Further, the Ratio in assay [4] was determined as 40.

In the case of `O=C(CCCN1CCCCC1)c1ccc(F)cc1` [PRIMAPERONE], the Ki in assay [1] is 140 nM; in assay [2], greater than 10000 nM; in assay [3] it was greater than 10000 nM. In addition, the Ratio in assay [4] is greater than 70.

In the case of `CN(c1ccccc1)C1CCN(CCCOc2ccc(F)cc2)CC1`, the Ki in assay [1] came out at 32 nM; in assay [2], 2870 nM; in assay [3], 110 nM. Moreover, the Ratio in assay [4] was 90.

Take `O=C1NCN(c2ccccc2)C12CCN(CCCOc1ccc([N+](=O)[O-])cc1)CC2`: the values for the Ki in assay [1], in assay [2] and in assay [3] were 600 nM, greater than 10000 nM and 1160 nM, respectively. Besides, in assay [4], the Ratio is greater than 10.

Regarding `O=C(NC1CCN(CCCOc2ccc(F)cc2)CC1)c1ccccc1`, the Ki in assay [1] was 70 nM; in assay [2] it was greater than 10000 nM. Moreover, the Ratio in assay [4] is greater than 140.

For the compound `O=C1NCN(c2ccccc2)C12CCN(CCCOc1ccc(F)cc1)CC2` [SPIRAMIDE], the Ki is 2 nM in assay [1]; 4300 nM in assay [2]; 3 nM in assay [5]; 50 nM in assay [3]; 2530 nM in assay [6]. Moreover, the Ratio in assay [4] came to 2100.

Turning to `O=C(CCCN1CCC(NC(=O)c2ccccc2)CC1)c1ccc(F)cc1`, the Ki was 70 nM in assay [1] and greater than 10000 nM in assay [2]. In addition, the Ratio in assay [4] was greater than 140.

On to `O=C(c1ccc(F)cc1)C1CCN(CCCOc2ccc(F)cc2)CC1`, for which the Ki in assay [1] was 8 nM; in assay [2] it was 335 nM; in assay [3], 285 nM. Further, the Ratio in assay [4] came to 40.

Turning to `c1ccc(CCCCN2CCN(c3ccccc3)CC2)cc1`, the affinity in assay [3], expressed as Ki, was 1 nM.
